Assay results collected from several papers.
PIK3CA E545K: Phosphatidylinositol 4,5-bisphosphate 3-kinase catalytic subunit alpha isoform (PIK3CA, Homo sapiens, UniProt P42336, E545K)
PIK3CA E545A: Phosphatidylinositol 4,5-bisphosphate 3-kinase catalytic subunit alpha isoform (PIK3CA, Homo sapiens, UniProt P42336, E545A)
PIK3CA E542K: Phosphatidylinositol 4,5-bisphosphate 3-kinase catalytic subunit alpha isoform (PIK3CA, Homo sapiens, UniProt P42336, E542K)
PIK3CA Q546K: Phosphatidylinositol 4,5-bisphosphate 3-kinase catalytic subunit alpha isoform (PIK3CA, Homo sapiens, UniProt P42336, Q546K)
PIK3CA: Phosphatidylinositol 4,5-bisphosphate 3-kinase catalytic subunit alpha isoform (PIK3CA, Homo sapiens, UniProt P42336)
PIK3CA H1047L: Phosphatidylinositol 4,5-bisphosphate 3-kinase catalytic subunit alpha isoform (PIK3CA, Homo sapiens, UniProt P42336, H1047L)
PIK3CA C420R: Phosphatidylinositol 4,5-bisphosphate 3-kinase catalytic subunit alpha isoform (PIK3CA, Homo sapiens, UniProt P42336, C420R)
PIK3CA H1047Y: Phosphatidylinositol 4,5-bisphosphate 3-kinase catalytic subunit alpha isoform (PIK3CA, Homo sapiens, UniProt P42336, H1047Y)
PIK3CA I800L: Phosphatidylinositol 4,5-bisphosphate 3-kinase catalytic subunit alpha isoform (PIK3CA, Homo sapiens, UniProt P42336, I800L)

Compound | target | test | conditions | remaining binding
CCC(=O)N[C@H]1CC[C@@H](C(=O)N(C)c2ccc(-c3nc4ccccc4o3)cc2)C1 | PIK3CA E545K | cell-free assay, competition with immobilised ligand | 1 µM | 74%
COc1cnc(Nc2cccc(S(N)(=O)=O)c2)nc1N1CCN(c2ccccc2)CC1 | PIK3CA E545A | binding, competition with immobilised ligand | 1 µM | 100%
O=C(NCCCN1CCOCC1)c1ccc(Nc2nccc(-c3cc4ccccc4s3)n2)cc1 | PIK3CA E542K | binding, competition with immobilised ligand | 1 µM | 41%
C[C@H]1CCN(c2nccc(-c3cnn4ncccc34)n2)C1 | PIK3CA Q546K | binding | 1 µM | 85%
O=C(NCc1ncc(C(F)(F)F)cc1Cl)c1ccc2c(c1)C1(CCS(=O)(=O)CC1)[C@@H](C1CC1)N2S(=O)(=O)c1ccc(F)cc1 | PIK3CA Q546K | cell-free assay, competition with immobilised ligand | 1 µM | 72%
N[C@@H]1CCN(c2nccc(-c3cnn4ncccc34)n2)C1 | PIK3CA | binding | 1 µM | 100%
O=C(NS(=O)(=O)c1ccc(NCC2CCOCC2)c([N+](=O)[O-])c1)c1ccc(N2CCN(Cc3ccc(C(F)(F)F)cc3-c3ccc(Cl)cc3)CC2)cc1Oc1cnc2[nH]ccc2c1 | PIK3CA | cell-free assay, competition with immobilised ligand | 1 µM | 69%
O=C(c1ccc(Nc2nccc(-c3cc4ccccc4s3)n2)cc1)N1CCC(N2CCCC2)CC1 | PIK3CA Q546K | binding, competition with immobilised ligand | 1 µM | 100%
COc1cnc(Nc2cccc(S(N)(=O)=O)c2)nc1N1CCN(c2ccccc2)C(=O)C1 | PIK3CA H1047L | binding, competition with immobilised ligand | 1 µM | 90%
CN(CCCC(F)(F)F)c1nccc(-c2cnn3ncccc23)n1 | PIK3CA C420R | binding | 1 µM | 100%
C=CC(=O)N1CCC(C(=O)NCC(=O)N2CCN(c3nc(-c4cnc(N)nc4C(F)F)nc(N4CCOCC4)n3)CC2)CC1 | PIK3CA C420R | binding, competition with immobilised ligand | 1 µM | 0.6%
O=C(N[C@H]1CCCCC/C=C\C2C[C@@]2(C(=O)O)NC(=O)[C@@H]2C[C@@H](Oc3ccncc3)CN2C1=O)OC1CCCC1 (stereo partly shown) | PIK3CA E542K | binding, competition with immobilised ligand | 1 µM | 96%
O=C(NCCCN1CCOCC1)c1ccc(Nc2ncc(Cl)c(-c3ccc(Cl)s3)n2)cc1 | PIK3CA C420R | binding, competition with immobilised ligand | 1 µM | 100%
CCS(=O)(=O)c1cc2cc(C[C@](O)(CC(C)(C)c3ccc(F)cc3C(N)=O)C(F)(F)F)[nH]c2cn1 | PIK3CA H1047L | cell-free assay, competition with immobilised ligand | 1 µM | 96%
O=C(Nc1c[nH]nc1C(=O)NC1CCNCC1)c1cc(F)cc(F)c1 | PIK3CA H1047L | binding, competition with immobilised ligand | 1 µM | 87%
CNC(=O)[C@@H]1CC[C@@H](n2c(-c3ccc4cnccc4c3)nc3ccc(C(=O)NCc4cccc(C(N)=O)c4)cc32)C1 | PIK3CA E545K | binding, competition with immobilised ligand | 1 µM | 84%

Compound | target | test | conditions | remaining binding
COc1ncc2cc3ccccc3nc2c1C#N | PIK3CA C420R | cell-free assay, competition with immobilised ligand | 5 µM | 78%
C[C@@H](c1ccc(-n2cnc3c(N)ncnc32)cc1)N1CCc2nn(C)c(Cc3ccccc3)c2C1=O | PIK3CA E545A | binding, competition with immobilised ligand | 0.1 µM | 100%
CCN1CCN(Cc2ccc(C(=O)Nc3ccc(C)c(Oc4ccc5c(c4)CC(=O)N5)c3)cc2C(F)(F)F)CC1 | PIK3CA H1047L | binding, competition with immobilised ligand | 1 µM | 100%
CN(C)c1nccc(-c2cnc3ncccn23)n1 | PIK3CA | binding | 1 µM | 71%
Cc1cnc(Nc2ccc(C(=O)N3CCC(N4CCCC4)CC3)cc2)nc1-c1cc2ccccc2s1 | PIK3CA | binding, competition with immobilised ligand | 1 µM | 97%
O=C(NCC1CCOCC1)c1n[nH]cc1NC(=O)c1c(F)cccc1F | PIK3CA H1047Y | binding, competition with immobilised ligand | 1 µM | 100%
CN(C(=O)c1ccccc1)c1cc(N(C)c2ccc3c(c2)CCc2ccc(C(=O)NCCN4CCOCC4)cc2C3=O)ccc1F | PIK3CA I800L | cell-free assay, competition with immobilised ligand | 1 µM | 62%
CC1CCCN1c1nccc(-c2cnn3ncccc23)n1 (stereo not shown) | PIK3CA I800L | binding | 1 µM | 88%
CCOCCn1cc(C(=O)Nc2ccc(-n3nc(-c4cccnc4)cc3C(F)(F)F)cn2)ccc1=O | PIK3CA E545K | cell-free assay, competition with immobilised ligand | 1 µM | 96%
F[C@@H]1CCN(c2nccc(-c3cnn4ncccc34)n2)C1 | PIK3CA E545A | binding | 1 µM | 92%
Nc1ncc2c(n1)-c1c([nH]c3ccc(C#CC4CC4)cc13)CCCC2 | PIK3CA H1047Y | binding, competition with immobilised ligand | 1 µM | 75%
Cc1cnn2ncc(-c3ccnc(N(C)C)n3)c2c1 | PIK3CA E542K | binding | 1 µM | 79%
O=C(c1ccc(Nc2ncc(Cl)c(-c3ccc(Cl)s3)n2)cc1)N1CCC(N2CCCC2)CC1 | PIK3CA E545A | binding, competition with immobilised ligand | 1 µM | 100%
c1cncc(-c2cccc(Nc3nccc(NC4CCCCC4)n3)c2)c1 | PIK3CA H1047L | binding, competition with immobilised ligand | 10 µM | 100%
O=S(=O)(NC1CCC(c2cc(F)ccc2F)(S(=O)(=O)c2ccc(Cl)cc2)CC1)C(F)(F)F (stereo not shown) | PIK3CA E542K | cell-free assay, competition with immobilised ligand | 1 µM | 100%
